Data taken from ChEMBL document CHEMBL2417498, “Design and synthesis of 6,7-methylenedioxy-4-substituted phenylquinolin-2(1H)-one derivatives as novel anticancer agents that induce apoptosis with cell cycle arrest at G2/M phase” (Bioorg Med Chem, 2013).

Assays:
[1] = system: A498; test: Cytotoxicity against human A498 cells after 48 hrs by MTT assay; format: functional, cell-based; settings: A498, 48 h
Procedure, shortened: (§1)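 Log-phase tumour cells grown in RPMI-1640 with 10% FBS, penicillin/streptomycin and 1% L-glutamine at 37 °C, 5% CO2. Cells treated with vehicle or a range of concentrations for 48 h. Growth measured by MTT reduction, absorbance at 570 nm. IC50 is the concentration giving 50% proliferation inhibition, from 3 independent experiments.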

[2] = system: COLO 205; test: Cytotoxicity against human COLO205 cells after 48 hrs by MTT assay; format: functional, cell-based; settings: COLO 205, 48 h; procedure, shortened: as §1
[3] = Cytotoxicity against human H460 cells after 48 hrs by MTT assay; format: functional, cell-based; settings: NCI-H460, 48 h; procedure, shortened: as §1
[4] = Cytotoxicity against human 2774 cells after 48 hrs by MTT assay; format: functional, cell-based
[5] = system: MCF7; test: Cytotoxicity against human MCF7 cells after 48 hrs by MTT assay; format: functional, cell-based; settings: MCF7, 48 h; procedure, shortened: as §1
[6] = Cytotoxicity against human Hep3B cells after 48 hrs by MTT assay; format: functional, cell-based, Hep 3B2
Procedure, shortened: (§2)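 Detroit 551 normal skin cells and Hep 3B hepatoma cells grown in DMEM with 10% FBS, penicillin/streptomycin and 1% L-glutamine at 37 °C, 5% CO2. Log-phase cells treated with vehicle or a range of concentrations for 48 h. MTT reduction read at 570 nm. IC50 (50% proliferation inhibition) taken from 3 independent experiments.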

[7] = system: Detroit 551; test: Cytotoxicity against human Detroit 551 cells after 48 hrs by MTT assay; format: cell-based; settings: Detroit 551, 48 h; procedure, shortened: as §2
[8] = system: SK-OV-3; test: Cytotoxicity against human SKOV3 cells after 48 hrs by MTT assay; format: functional, cell-based; settings: SK-OV-3, 48 h; procedure, shortened: as §1
[9] = system: HL-60; test: Cytotoxicity against human HL60 cells after 48 hrs by MTT assay; format: functional, cell-based; settings: HL-60, 48 h; procedure, shortened: as §1

COc1cccc(-c2cc(=O)[nH]c3cc4c(cc23)OCO4)c1
IC50 [1]: > 50 µM
IC50 [2]: 39.6 µM
IC50 [3]: > 10 µM
IC50 [4]: 15.6 µM
IC50 [5]: 14.9 µM
IC50 [6]: > 10 µM
IC50 [7]: > 10 µM
IC50 [8]: 24.6 µM
IC50 [9]: > 10 µM

COc1cccc(OC)c1-c1cc(=O)[nH]c2cc3c(cc12)OCO3
IC50 [1]: > 50 µM
IC50 [2]: > 50 µM
IC50 [3]: > 100 µM
IC50 [4]: > 30 µM
IC50 [5]: 29.8 µM
IC50 [6]: > 100 µM
IC50 [7]: > 100 µM
IC50 [8]: > 30 µM
IC50 [9]: > 100 µM

COc1cc(-c2cc(=O)[nH]c3cc4c(cc23)OCO4)cc(OC)c1OC
IC50 [1]: > 50 µM
IC50 [2]: > 50 µM
IC50 [3]: 7.6 µM
IC50 [4]: 2.1 µM
IC50 [5]: 4.5 µM
IC50 [6]: 5 µM
IC50 [7]: > 25 µM
IC50 [8]: 0.93 µM
IC50 [9]: 2.3 µM

O=c1[nH]cc(F)c(=O)[nH]1 [FLUOROURACIL]
IC50 [3]: 26.7 µM
IC50 [9]: 22.3 µM

COc1cc(OC)c(-c2cc(=O)[nH]c3cc4c(cc23)OCO4)c(OC)c1
IC50 [1]: > 50 µM
IC50 [2]: 37.4 µM
IC50 [3]: 67.6 µM
IC50 [4]: > 30 µM
IC50 [5]: 21 µM
IC50 [6]: > 100 µM
IC50 [7]: > 100 µM
IC50 [8]: > 30 µM
IC50 [9]: 75 µM

O=c1cc(-c2ccccc2)c2cc3c(cc2[nH]1)OCO3
IC50 [1]: 42.7 µM
IC50 [2]: > 50 µM
IC50 [3]: > 50 µM
IC50 [4]: > 30 µM
IC50 [5]: 18.5 µM
IC50 [6]: > 50 µM
IC50 [7]: > 50 µM
IC50 [8]: > 30 µM
IC50 [9]: > 50 µM

COc1ccc(OC)c(-c2cc(=O)[nH]c3cc4c(cc23)OCO4)c1
IC50 [1]: 28.9 µM
IC50 [2]: 6.1 µM
IC50 [3]: 10 µM
IC50 [4]: 6.5 µM
IC50 [5]: 3.7 µM
IC50 [6]: 10 µM
IC50 [7]: > 100 µM
IC50 [8]: 20 µM
IC50 [9]: 3.5 µM

COc1ccc(-c2cc(=O)[nH]c3cc4c(cc23)OCO4)cc1OC
IC50 [1]: 25.6 µM
IC50 [2]: 16.8 µM
IC50 [3]: 14.4 µM
IC50 [4]: 6.6 µM
IC50 [5]: 14.3 µM
IC50 [6]: 14.6 µM
IC50 [7]: 23.6 µM
IC50 [8]: 6.4 µM
IC50 [9]: 4.1 µM

COc1cc(OC)cc(-c2cc(=O)[nH]c3cc4c(cc23)OCO4)c1
IC50 [1]: 11.7 µM
IC50 [2]: > 50 µM
IC50 [3]: > 10 µM
IC50 [4]: 8.3 µM
IC50 [5]: > 30 µM
IC50 [6]: > 10 µM
IC50 [7]: > 10 µM
IC50 [8]: > 30 µM
IC50 [9]: 2.9 µM

O=c1cc(-c2ccccc2F)c2cc3c(cc2[nH]1)OCO3
IC50 [1]: > 50 µM
IC50 [2]: > 50 µM
IC50 [3]: > 100 µM
IC50 [4]: 26.4 µM
IC50 [5]: > 30 µM
IC50 [6]: > 100 µM
IC50 [7]: > 100 µM
IC50 [8]: > 30 µM
IC50 [9]: > 100 µM

COc1ccccc1-c1cc(=O)[nH]c2cc3c(cc12)OCO3
IC50 [1]: 9.8 µM
IC50 [2]: 18.1 µM
IC50 [3]: > 25 µM
IC50 [4]: 18.8 µM
IC50 [5]: 27.1 µM
IC50 [6]: 23.3 µM
IC50 [7]: > 25 µM
IC50 [8]: 26.6 µM
IC50 [9]: 10 µM

COc1cc([C@@H]2c3cc4c(cc3[C@@H](O[C@@H]3O[C@@H]5CO[C@@H](C)O[C@H]5[C@H](O)[C@H]3O)[C@H]3COC(=O)[C@H]23)OCO4)cc(OC)c1O [ETOPOSIDE]
IC50 [3]: 1 µM
IC50 [9]: 5.48 µM

O=c1cc(-c2cccc(F)c2)c2cc3c(cc2[nH]1)OCO3
IC50 [1]: > 50 µM
IC50 [2]: > 50 µM
IC50 [3]: > 20 µM
IC50 [4]: 24.5 µM
IC50 [5]: > 30 µM
IC50 [6]: > 20 µM
IC50 [7]: > 20 µM
IC50 [8]: > 30 µM
IC50 [9]: > 20 µM

O=c1cc(-c2ccc(F)cc2)c2cc3c(cc2[nH]1)OCO3
IC50 [1]: > 50 µM
IC50 [2]: > 50 µM
IC50 [3]: > 20 µM
IC50 [4]: 17.6 µM
IC50 [5]: > 30 µM
IC50 [6]: > 20 µM
IC50 [7]: > 20 µM
IC50 [8]: > 30 µM
IC50 [9]: > 60 µM

COc1ccc(-c2cc(=O)[nH]c3cc4c(cc23)OCO4)cc1
IC50 [1]: > 25 µM
IC50 [2]: > 50 µM
IC50 [3]: > 20 µM
IC50 [4]: > 30 µM
IC50 [5]: > 30 µM
IC50 [6]: > 20 µM
IC50 [7]: > 20 µM
IC50 [8]: 26.8 µM
IC50 [9]: > 20 µM
